In brackets after ≈: the same amount, converted by molar mass.
Legend:
Type in all cases: functional
[1] = test system: Staphylococcus epidermidis; test: Antibacterial activity against methicillin-resistant Staphylococcus epidermidis 10-1 after 18 hrs by two fold serial dilution method; conditions: 10-1, 18 h
Procedure, shortened: (§1)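 Agar two-fold serial dilution in melted Mueller-Hinton agar, 128 to 0.008 μg/mL. Plates inoculated with 10⁴ cfu, incubated 35 °C for 18 h. MIC taken as lowest concentration giving no visible growth on the plate.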

Staphylococcus aureus [2] = test: Antibacterial activity against Staphylococcus aureus ATCC 25923 after 18 hrs by two fold serial dilution method; conditions: ATCC 25923, 18 h
Procedure, shortened: (§2)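 Agar two-fold serial dilution in melted Mueller-Hinton agar, final concentrations 128 down to 0.008 μg/mL. Plates inoculated with 10⁴ cfu and incubated at 35 °C for 18 h. MIC taken as the lowest concentration giving no visible growth on the plate.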

Enterococcus faecium [3] = test: Antibacterial activity against Enterococcus faecium 09-6 after 18 hrs by two fold serial dilution method; conditions: 09-6, 18 h; procedure, shortened: as §2
Staphylococcus aureus [4] = test: Antibacterial activity against methicillin-sensitive Staphylococcus aureus 10-2 after 18 hrs by two fold serial dilution method; conditions: 10-2, 18 h; procedure, shortened: as §2
Staphylococcus aureus [5] = test: Antibacterial activity against methicillin-resistant Staphylococcus aureus 10-4 after 18 hrs by two fold serial dilution method; conditions: 10-4, 18 h; procedure, shortened: as §1
Klebsiella pneumoniae [6] = test: Antibacterial activity against Klebsiella pneumoniae 09-2 after 18 hrs by two fold serial dilution method; conditions: 09-2, 18 h; procedure, shortened: as §2
Pseudomonas aeruginosa [7] = test: Antibacterial activity against Pseudomonas aeruginosa 10-1 after 18 hrs by two fold serial dilution method; conditions: 10-1, 18 h; procedure, shortened: as §2
Enterococcus faecium [8] = test: Antibacterial activity against Enterococcus faecium 09-1 after 18 hrs by two fold serial dilution method; conditions: 09-1, 18 h; procedure, shortened: as §2
Klebsiella pneumoniae [9] = test: Antibacterial activity against Klebsiella pneumoniae 10-3 infected KM mouse systemic infection model assessed as decrease in mouse mortality administered orally twice after 1 and 4 hrs post infection measured up to 7 days; conditions: 10-3, po
Procedure, shortened: (§3)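 Strains grown on MH agar at 35 °C for 18 h, suspended in gastric mucin. Male KM mice (19–21 g), groups of 10, infected intraperitoneally with 0.5 mL at 5–10× MLD. Four oral dose levels per drug at 1 and 4 h post infection. Mortality followed 7 days; ED50 with 95% confidence limits by Bliss method.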

Staphylococcus aureus [10] = test: Antibacterial activity against methicillin-resistant Staphylococcus aureus 10-1 after 18 hrs by two fold serial dilution method; conditions: 10-1, 18 h; procedure, shortened: as §1
Klebsiella pneumoniae [11] = test: Antibacterial activity against Klebsiella pneumoniae 10-1 after 18 hrs by two fold serial dilution method; conditions: 10-1, 18 h; procedure, shortened: as §2
Staphylococcus aureus [12] = test: Antibacterial activity against methicillin-sensitive Staphylococcus aureus 10-3 after 18 hrs by two fold serial dilution method; conditions: 10-3, 18 h; procedure, shortened: as §2
Enterococcus faecalis [13] = test: Antibacterial activity against Enterococcus faecalis 09-1 after 18 hrs by two fold serial dilution method; conditions: 09-1, 18 h; procedure, shortened: as §2
Staphylococcus aureus [14] = test: Antibacterial activity against methicillin-sensitive Staphylococcus aureus 10-1 after 18 hrs by two fold serial dilution method; conditions: 10-1, 18 h; procedure, shortened: as §2
Staphylococcus aureus [15] = test: Antibacterial activity against methicillin-sensitive Staphylococcus aureus 10-5 after 18 hrs by two fold serial dilution method; conditions: 10-5, 18 h; procedure, shortened: as §2
[16] = test system: Staphylococcus epidermidis; test: Antibacterial activity against methicillin-resistant Staphylococcus epidermidis 10-4 infected KM mouse systemic infection model assessed as decrease in mouse mortality administered orally twice after 1 and 4 hrs post infection measured up to 7 days; conditions: 10-4, po; procedure, shortened: as §3
Enterococcus faecium [17] = test: Antibacterial activity against Enterococcus faecium 09-3 after 18 hrs by two fold serial dilution method; conditions: 09-3, 18 h; procedure, shortened: as §2
Pseudomonas aeruginosa [18] = test: Antibacterial activity against Pseudomonas aeruginosa 10-2 after 18 hrs by two fold serial dilution method; conditions: 10-2, 18 h; procedure, shortened: as §2
Enterococcus faecium [19] = test: Antibacterial activity against Enterococcus faecium 09-5 after 18 hrs by two fold serial dilution method; conditions: 09-5, 18 h; procedure, shortened: as §2
Staphylococcus aureus [20] = test: Antibacterial activity against methicillin-resistant Staphylococcus aureus 10-2 infected KM mouse systemic infection model assessed as decrease in mouse mortality administered orally twice after 1 and 4 hrs post infection measured up to 7 days; conditions: 10-2, po; procedure, shortened: as §3
Enterococcus faecium [21] = test: Antibacterial activity against Enterococcus faecium 09-4 after 18 hrs by two fold serial dilution method; conditions: 09-4, 18 h; procedure, shortened: as §2
[22] = test system: Staphylococcus epidermidis; test: Antibacterial activity against methicillin-sensitive Staphylococcus epidermidis 10-2 after 18 hrs by two fold serial dilution method; conditions: 10-2, 18 h; procedure, shortened: as §2
Staphylococcus aureus [23] = test: Antibacterial activity against methicillin-resistant Staphylococcus aureus 10-3 after 18 hrs by two fold serial dilution method; conditions: 10-3, 18 h; procedure, shortened: as §1
[24] = test system: Staphylococcus epidermidis; test: Antibacterial activity against methicillin-resistant Staphylococcus epidermidis 10-2 after 18 hrs by two fold serial dilution method; conditions: 10-2, 18 h; procedure, shortened: as §1
Enterococcus faecium [25] = test: Antibacterial activity against Enterococcus faecium 09-2 after 18 hrs by two fold serial dilution method; conditions: 09-2, 18 h; procedure, shortened: as §2
[26] = test system: Staphylococcus epidermidis; test: Antibacterial activity against methicillin-resistant Staphylococcus epidermidis 10-4 after 18 hrs by two fold serial dilution method; conditions: 10-4, 18 h; procedure, shortened: as §1
Pseudomonas aeruginosa [27] = test: Antibacterial activity against Pseudomonas aeruginosa 10-1 infected KM mouse systemic infection model assessed as decrease in mouse mortality administered orally twice after 1 and 4 hrs post infection measured up to 7 days; conditions: 10-1, po; procedure, shortened: as §3
[28] = test system: Staphylococcus epidermidis; test: Antibacterial activity against methicillin-sensitive Staphylococcus epidermidis 10-1 after 18 hrs by two fold serial dilution method; conditions: 10-1, 18 h; procedure, shortened: as §2
Klebsiella pneumoniae [29] = test: Antibacterial activity against Klebsiella pneumoniae 10-3 after 18 hrs by two fold serial dilution method; conditions: 10-3, 18 h; procedure, shortened: as §2
Escherichia coli [30] = test: Antibacterial activity against Escherichia coli 09-3 after 18 hrs by two fold serial dilution method; conditions: 09-3, 18 h; procedure, shortened: as §2
Streptococcus pneumoniae = test: Antibacterial activity against Streptococcus pneumoniae 10-1 after 18 hrs by two fold serial dilution method; conditions: 10-1, 18 h; procedure, shortened: as §2
Staphylococcus aureus [31] = test: Antibacterial activity against methicillin-sensitive Staphylococcus aureus 10-4 after 18 hrs by two fold serial dilution method; conditions: 10-4, 18 h; procedure, shortened: as §2
Enterococcus faecalis [32] = test: Antibacterial activity against Enterococcus faecalis 09-2 after 18 hrs by two fold serial dilution method; conditions: 09-2, 18 h; procedure, shortened: as §2
Escherichia coli [33] = test: Antibacterial activity against Escherichia coli 10-2 infected KM mouse systemic infection model assessed as decrease in mouse mortality administered orally twice after 1 and 4 hrs post infection measured up to 7 days; conditions: 10-2, po; procedure, shortened: as §3

`O=C(O)c1cn(C2CC2)c2cc(N3CCNCC3)c(F)cc2c1=O` [CIPROFLOXACIN] showed an MIC [1] of 16 µg/mL (≈ 48.3 µM), an MIC (Staphylococcus aureus [2]) of 0.25 µg/mL (≈ 0.754 µM) and an MIC (Enterococcus faecium [3]) of 0.5 µg/mL (≈ 1.51 µM). For the same molecule, the MIC (Staphylococcus aureus [4]) was 64 µg/mL (≈ 193 µM), the MIC (Staphylococcus aureus [5]) was > 128 µg/mL and the MIC (Klebsiella pneumoniae [6]) was 32 µg/mL (≈ 96.6 µM). For the same molecule, the MIC (Pseudomonas aeruginosa [7]) was 0.06 µg/mL (≈ 0.181 µM), the MIC (Enterococcus faecium [8]) was > 128 µg/mL and the ED50 (Klebsiella pneumoniae [9]) was 87.5 mg/kg. For the same molecule, the MIC (Staphylococcus aureus [10]) was > 128 µg/mL, the MIC (Klebsiella pneumoniae [11]) was 0.06 µg/mL (≈ 0.181 µM) and the MIC (Staphylococcus aureus [12]) was 0.06 µg/mL (≈ 0.181 µM). The MIC (Enterococcus faecalis [13]) was 64 µg/mL (≈ 193 µM), the MIC (Staphylococcus aureus [14]) was 0.015 µg/mL (≈ 0.0453 µM) and the MIC (Staphylococcus aureus [15]) was 0.03 µg/mL (≈ 0.0905 µM). For the same molecule, the ED50 [16] was 24.5 mg/kg, the MIC (Enterococcus faecium [17]) was 128 µg/mL (≈ 386 µM) and the MIC (Pseudomonas aeruginosa [18]) was > 128 µg/mL. It also gave an MIC (Enterococcus faecium [19]) of 64 µg/mL (≈ 193 µM), an ED50 (Staphylococcus aureus [20]) of 15.9 mg/kg and an MIC (Enterococcus faecium [21]) of 0.5 µg/mL (≈ 1.51 µM). For the same molecule, the MIC [22] was 64 µg/mL (≈ 193 µM), the MIC (Staphylococcus aureus [23]) was > 128 µg/mL and the MIC [24] was 8 µg/mL (≈ 24.1 µM). The MIC (Enterococcus faecium [25]) was > 128 µg/mL, the MIC [26] was 8 µg/mL (≈ 24.1 µM) and the ED50 (Pseudomonas aeruginosa [27]) was 111 mg/kg. The MIC [28] was 8 µg/mL (≈ 24.1 µM), the MIC (Klebsiella pneumoniae [29]) was 0.25 µg/mL (≈ 0.754 µM) and the MIC (Escherichia coli [30]) was 64 µg/mL (≈ 193 µM). The MIC (Streptococcus pneumoniae) was 0.03 µg/mL (≈ 0.0905 µM), the MIC (Staphylococcus aureus [31]) was 0.06 µg/mL (≈ 0.181 µM) and the MIC (Enterococcus faecalis [32]) was 64 µg/mL (≈ 193 µM). The ED50 (Escherichia coli [33]) was 4 mg/kg.
